Activity calls are given as the source filed them.
Experiments:
Mus musculus [1] = test: Antinociceptive activity in Swiss mouse assessed as inhibition of formaldehyde-induced nociceptive response in right hind paw at 50 to 150 mg/kg, po administered 5 mins followed by formaldehyde challenge measured over 5 mins; assay type: functional, organism-based
Procedure, shortened: (§1)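 Female Swiss mice received compound p.o. (50, 100 or 150 mg/kg in 0.5% CMC) 5 min before s.c. injection of 0.92% formaldehyde (20 µL) into the right hindpaw. Licking time was recorded at 0–5 min and 15–30 min; n = 9. ANOVA with Newman–Keuls.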

Mus musculus [2] = test: Antinociceptive activity in Swiss mouse assessed as inhibition of formaldehyde-induced nociceptive response in right hind paw at 50 to 150 mg/kg, po administered 5 mins followed by formaldehyde challenge measured for 15 to 30 mins; assay type: functional, organism-based; procedure, shortened: as §1
Mus musculus [3] = test: Antinociceptive activity in po dosed Swiss mouse assessed as inhibition of formaldehyde-induced nociceptive response in right hind paw administered 1 hr followed by formaldehyde challenge measured over 5 mins; assay type: functional, organism-based
Procedure, shortened: (§2)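 Female Swiss mice received vehicle (0.5% CMC, 4 ml/kg) or compound p.o. at 50–150 mg/kg, or at 3–30 mg/kg, 1 h before 20 µL of 0.92% formaldehyde s.c. into the dorsal right hindpaw. Paw-licking time was scored at 0–5 min (first phase) and 15–30 min (second phase). n = 9. Data: mean ± S.E.M., one-way ANOVA with Newman–Keuls.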

Mus musculus [4] = test: Antinociceptive activity in Swiss mouse assessed as inhibition of formaldehyde-induced nociceptive response in right hind paw at 100 to 150 mg/kg, po administered 1 hr followed by formaldehyde challenge measured 15 to 30 mins; assay type: functional, organism-based; procedure, shortened: as §2
Mus musculus [5] = test: Antinociceptive activity in Swiss mouse assessed as inhibition of formaldehyde-induced nociceptive response in right hind paw at 3 to 30 mg/kg, po administered 1 hr followed by formaldehyde challenge; assay type: functional, organism-based; procedure, shortened: as §2
Mus musculus [6] = test: Antinociceptive activity in Swiss mouse assessed as inhibition of formaldehyde-induced nociceptive response in right hind paw at 100 mg/kg, po administered 1 hr followed by formaldehyde challenge measured over 5 mins; assay type: functional, organism-based; design: dose 100 mg/kg; procedure, shortened: as §2
Mus musculus [7] = test: Antinociceptive activity in Swiss mouse assessed as inhibition of formaldehyde-induced nociceptive response in right hind paw at 100 mg/kg, po administered 1 hr followed by formaldehyde challenge measured for 15 to 30 mins; assay type: functional, organism-based; design: dose 100 mg/kg; procedure, shortened: as §2
Mus musculus [8] = test: Toxicity in Swiss mouse assessed as time spent on rotating rod at 150 mg/kg, po administered 1 hr prior to testing (reference value: 120 secs); assay type: organism-based; design: dose 150 mg/kg, route oral; conditions: in vivo
Procedure, shortened: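 Female Swiss mice were trained on a rota-rod (14 rpm) over 3 days, with a 2 min cut-off. After baseline timing, they were dosed p.o. with vehicle (0.5% CMC, 4 ml/kg), compound at 150 mg/kg, or phenobarbital 40 mg/kg as positive control, and retested 1 h later. n = 9.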

[9] = Cmax in Swiss mouse at 100 mg/kg, po by LC-MS/MS analysis; assay type: ADME, organism-based; design: dose 100 mg/kg, route oral; conditions: in vivo
Procedure, shortened: (§3)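 Female Swiss mice (25–30 g), fasted 12 h, given 100 mg/kg p.o. as a suspension in 0.5% CMC (4 mL/kg). Heparinized blood was centrifuged and plasma stored at −70 °C. Plasma was run by LC–MS/MS on a C18 column with methanol/2 mM ammonium acetate + 0.03% formic acid (33:67). Values are mean ± S.E.M.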

[10] = Tmax in Swiss mouse at 100 mg/kg, po by LC-MS/MS analysis; assay type: ADME, organism-based; design: dose 100 mg/kg, route oral; conditions: in vivo; procedure, shortened: as §3
[11] = AUC (0 to t) in Swiss mouse at 100 mg/kg, po by LC-MS/MS analysis; assay type: ADME, organism-based; design: dose 100 mg/kg, route oral; conditions: plasma; procedure, shortened: as §3
[12] = AUC (0 to infinity) in Swiss mouse at 100 mg/kg, po by LC-MS/MS analysis; assay type: ADME, organism-based; design: time infinity, dose 100 mg/kg, route oral; conditions: plasma; procedure, shortened: as §3
[13] = Half life in Swiss mouse at 100 mg/kg, po by LC-MS/MS analysis; assay type: ADME, organism-based; design: dose 100 mg/kg, route oral; conditions: in vivo; procedure, shortened: as §3
Plasma [14] = test: Drug metabolism in Swiss mouse plasma assessed as nitrite level at 100 mg/kg, po measured after 0.25 to 3 hrs by Griess assay; assay type: ADME, organism-based; design: dose 100 mg/kg, route oral; conditions: in vivo
Procedure, shortened: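 Female Swiss mice fasted 12 h received vehicle (0.5% CMC, 4 ml/kg) or compound at 100 mg/kg p.o. After ketamine/xylazine anesthesia at 15 min, 1 h and 3 h, blood was taken from the abdominal artery to avoid hemolysis. Heparinized plasma, stored at −70 °C, was mixed 1:1 with Griess reagent for 10 min at room temperature. A540 read against blank plasma; n = 7.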

Plasma [15] = test: Drug metabolism in Swiss mouse plasma assessed as formation of nicotinamide at 100 mg/kg, po after 10 hrs by LC-MS/MS analysis; assay type: ADME, organism-based; design: dose 100 mg/kg, route oral; conditions: in vivo
Procedure, shortened: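 Female Swiss mice fasted 12 h received 100 mg/kg p.o. in 0.5% CMC. Six mice per time point were sampled by decapitation from 5 min to 10 h, plus six untreated controls. Heparinized plasma stored at −70 °C. Nicotinamide measured by LC–MS/MS (C18, methanol/ammonium acetate–formic acid mobile phase).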

Mus musculus [16] = test: Toxicity in Swiss mouse assessed as time spent on rotating rod at 40 mg/kg, po administered 1 hr prior to testing (reference value: 119 +/- 1 secs); assay type: organism-based; design: dose 40 mg/kg, route oral; conditions: in vivo
Mus musculus [17] = test: Antinociceptive activity in Swiss mouse assessed as inhibition of formaldehyde-induced nociceptive response in right hind paw at 150 mg/kg, po administered 1 hr followed by formaldehyde challenge measured over 5 mins; assay type: functional, organism-based; design: dose 150 mg/kg; procedure, shortened: as §2
Mus musculus [18] = test: Antinociceptive activity in Swiss mouse assessed as inhibition of formaldehyde-induced nociceptive response in right hind paw at 150 mg/kg, po administered 1 hr followed by formaldehyde challenge measured 15 to 30 mins; assay type: functional, organism-based; design: dose 150 mg/kg; procedure, shortened: as §2

Structure (SMILES): O=C(NCCO)c1ccccn1
- inhibition (Mus musculus [1]): inactive
- inhibition (Mus musculus [2]): inactive

Structure (SMILES): O=C(NCCO[N+](=O)[O-])c1cccnc1 [NICORANDIL]
- inhibition (Mus musculus [3]): Dose-dependent effect
- inhibition (Mus musculus [4]): Active
- inhibition (Mus musculus [5]): inactive
- inhibition (Mus musculus [6]): Active
- inhibition (Mus musculus [7]): Active
- Time (Mus musculus [8]): 120 s
- Cmax [9]: 42600 ng/mL
- Tmax [10]: 40.2 min
- AUC(0-t) [11]: 121 µg·h/mL
- AUC(0-inf) [12]: 123 µg·h/mL
- half-life [13]: 90 min
- Drug metabolism (Plasma [14]): metabolite_detected
- Drug metabolism (Plasma [15]): metabolite_detected

Structure (SMILES): O=C(NCCO)c1ccncc1
- inhibition (Mus musculus [1]): inactive
- inhibition (Mus musculus [2]): inactive

Structure (SMILES): CCC1(c2ccccc2)C(=O)NC(=O)NC1=O [PHENOBARBITAL]
- Time (Mus musculus [16]): 26 s

Structure (SMILES): O=C(NCCO)c1cccnc1
- inhibition (Mus musculus [1]): inactive
- inhibition (Mus musculus [2]): inactive

Structure (SMILES): O=C(NCCO[N+](=O)[O-])c1ccccn1
- inhibition (Mus musculus [17]): Active
- inhibition (Mus musculus [18]): Active
- inhibition (Mus musculus [1]): inactive
- inhibition (Mus musculus [2]): inactive
- inhibition (Mus musculus [6]): Active
- inhibition (Mus musculus [7]): Active
- Time (Mus musculus [8]): 120 s
- Cmax [9]: 30800 ng/mL
- Tmax [10]: 6.6 min
- AUC(0-t) [11]: 10.1 µg·h/mL
- AUC(0-inf) [12]: 10.1 µg·h/mL
- half-life [13]: 66 min
- Drug metabolism (Plasma [14]): metabolite_notdetected
- Drug metabolism (Plasma [15]): metabolite_detected

Structure (SMILES): O=C(NCCO[N+](=O)[O-])c1ccncc1
- inhibition (Mus musculus [4]): Active
- inhibition (Mus musculus [6]): Active
- inhibition (Mus musculus [7]): Active
- Time (Mus musculus [8]): 120 s
- Cmax [9]: 49400 ng/mL
- Tmax [10]: 52.8 min
- AUC(0-t) [11]: 160 µg·h/mL
- AUC(0-inf) [12]: 160 µg·h/mL
- half-life [13]: 45.6 min
- Drug metabolism (Plasma [14]): metabolite_detected
- Drug metabolism (Plasma [15]): metabolite_detected
